Laboratory results reported in the M2OR odorant receptor database.
Where a chain is given by its changes, count along the chain named.

What was measured:
Conditions in all cases: stereoisomer not certain
O5AP2 A105T = system: T1, O5AP2 A105T
T1 sequence (whole entry): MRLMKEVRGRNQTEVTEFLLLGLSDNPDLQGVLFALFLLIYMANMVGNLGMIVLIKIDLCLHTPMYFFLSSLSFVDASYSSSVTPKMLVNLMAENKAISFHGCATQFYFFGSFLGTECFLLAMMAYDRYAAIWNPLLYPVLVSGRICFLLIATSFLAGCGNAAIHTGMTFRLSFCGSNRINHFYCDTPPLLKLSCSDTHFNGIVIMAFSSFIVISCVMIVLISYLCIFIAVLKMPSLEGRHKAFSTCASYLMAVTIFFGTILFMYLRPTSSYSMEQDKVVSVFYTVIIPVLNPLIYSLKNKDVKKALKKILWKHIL
Summary of the method: (§1)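 Each receptor–molecule pair is labelled responsive or non-responsive (inactive) according to whether the original authors judged the measured signal statistically different from baseline. The data were taken from the main text and supplementary material of published papers and checked for typos and inconsistencies. Assay methods differed by source, with transient luciferase assays in mammalian cell lines being common.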

O5AU1 = system: T2, O5AU1
T2 sequence (whole entry): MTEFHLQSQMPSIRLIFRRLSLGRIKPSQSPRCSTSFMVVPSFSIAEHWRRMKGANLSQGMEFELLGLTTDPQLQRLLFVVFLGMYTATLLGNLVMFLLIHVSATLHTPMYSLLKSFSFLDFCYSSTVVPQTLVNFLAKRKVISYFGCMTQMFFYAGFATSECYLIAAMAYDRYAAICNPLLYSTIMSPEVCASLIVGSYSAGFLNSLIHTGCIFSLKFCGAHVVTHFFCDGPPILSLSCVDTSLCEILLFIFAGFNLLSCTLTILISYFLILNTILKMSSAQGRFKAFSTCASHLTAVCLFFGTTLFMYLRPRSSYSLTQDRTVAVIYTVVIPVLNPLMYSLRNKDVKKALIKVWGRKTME
Summary of the method: as §1

O5H14 = system: T3, O5H14
T3 sequence (whole entry): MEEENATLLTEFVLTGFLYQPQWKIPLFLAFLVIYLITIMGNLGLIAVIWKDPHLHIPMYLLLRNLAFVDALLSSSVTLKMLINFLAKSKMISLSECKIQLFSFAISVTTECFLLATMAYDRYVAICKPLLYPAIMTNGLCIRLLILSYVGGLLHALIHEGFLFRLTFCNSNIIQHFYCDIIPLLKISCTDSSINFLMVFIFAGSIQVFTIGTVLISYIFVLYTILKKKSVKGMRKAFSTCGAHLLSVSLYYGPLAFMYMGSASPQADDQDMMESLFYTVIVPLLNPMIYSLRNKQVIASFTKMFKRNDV
Summary of the method: as §1

O5H15 V108I S148T T167S = system: T4, O5H15 V108I S148T T167S
T4 sequence (whole entry): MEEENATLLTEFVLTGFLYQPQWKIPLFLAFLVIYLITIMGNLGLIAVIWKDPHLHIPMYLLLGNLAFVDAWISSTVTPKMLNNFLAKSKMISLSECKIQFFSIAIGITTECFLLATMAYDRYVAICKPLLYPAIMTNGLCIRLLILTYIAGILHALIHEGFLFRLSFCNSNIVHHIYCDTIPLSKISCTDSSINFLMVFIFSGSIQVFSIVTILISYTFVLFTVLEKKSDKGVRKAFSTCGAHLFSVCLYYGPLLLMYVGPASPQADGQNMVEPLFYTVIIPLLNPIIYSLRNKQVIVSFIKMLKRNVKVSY
Summary of the method: as §1

O6C65 T222A = system: T5, O6C65 T222A
T5 sequence (whole entry): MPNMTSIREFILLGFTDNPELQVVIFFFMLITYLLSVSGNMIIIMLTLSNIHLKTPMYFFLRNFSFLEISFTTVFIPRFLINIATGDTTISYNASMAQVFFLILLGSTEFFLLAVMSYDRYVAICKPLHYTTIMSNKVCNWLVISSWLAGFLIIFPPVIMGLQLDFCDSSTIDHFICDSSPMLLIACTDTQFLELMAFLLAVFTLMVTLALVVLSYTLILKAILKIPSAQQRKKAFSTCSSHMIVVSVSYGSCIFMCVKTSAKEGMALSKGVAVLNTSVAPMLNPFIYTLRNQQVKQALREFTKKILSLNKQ
Summary of the method: as §1

O6C70 L181P = system: T6, O6C70 L181P
T6 sequence (whole entry): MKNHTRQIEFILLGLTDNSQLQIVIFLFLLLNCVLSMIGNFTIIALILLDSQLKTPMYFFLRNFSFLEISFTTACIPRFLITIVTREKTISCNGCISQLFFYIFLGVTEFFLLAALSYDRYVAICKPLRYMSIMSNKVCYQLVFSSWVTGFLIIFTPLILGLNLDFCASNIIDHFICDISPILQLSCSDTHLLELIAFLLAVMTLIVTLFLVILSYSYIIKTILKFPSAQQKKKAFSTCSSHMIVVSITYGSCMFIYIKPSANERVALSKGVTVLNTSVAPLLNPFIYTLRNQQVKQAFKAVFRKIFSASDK
Summary of the method: as §1

O7E24 S193F P242S = system: T7, O7E24 S193F P242S
T7 sequence (whole entry): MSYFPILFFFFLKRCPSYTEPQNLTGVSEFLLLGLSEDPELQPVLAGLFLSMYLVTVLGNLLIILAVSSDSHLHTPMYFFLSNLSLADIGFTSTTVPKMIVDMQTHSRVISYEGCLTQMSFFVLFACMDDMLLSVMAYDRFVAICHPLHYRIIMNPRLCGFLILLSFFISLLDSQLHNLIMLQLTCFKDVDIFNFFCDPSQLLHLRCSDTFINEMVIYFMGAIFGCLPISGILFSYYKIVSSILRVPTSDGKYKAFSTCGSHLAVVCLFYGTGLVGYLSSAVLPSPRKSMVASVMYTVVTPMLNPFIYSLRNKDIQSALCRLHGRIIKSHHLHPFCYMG
Summary of the method: as §1

O7E24 = system: T8, O7E24
T8 sequence (whole entry): T7 sequence (whole entry) with F193S
Summary of the method: as §1

OR10A2 (Homo sapiens) = molecular target: T9, OR10A2 (Homo sapiens) (UniProt Q9H208)
T9 sequence (whole entry): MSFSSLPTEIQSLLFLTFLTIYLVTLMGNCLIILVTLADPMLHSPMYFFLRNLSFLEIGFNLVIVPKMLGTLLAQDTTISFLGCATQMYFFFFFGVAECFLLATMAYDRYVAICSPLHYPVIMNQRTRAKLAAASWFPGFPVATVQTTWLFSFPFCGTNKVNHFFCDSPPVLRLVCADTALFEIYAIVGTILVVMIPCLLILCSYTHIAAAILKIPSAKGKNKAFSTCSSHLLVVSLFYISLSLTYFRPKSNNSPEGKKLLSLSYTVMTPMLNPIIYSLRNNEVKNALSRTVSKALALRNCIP
Summary of the method: as §1

OR10A3 (Homo sapiens) = molecular target: T10, OR10A3 (Homo sapiens) (UniProt P58181)
T10 sequence (whole entry): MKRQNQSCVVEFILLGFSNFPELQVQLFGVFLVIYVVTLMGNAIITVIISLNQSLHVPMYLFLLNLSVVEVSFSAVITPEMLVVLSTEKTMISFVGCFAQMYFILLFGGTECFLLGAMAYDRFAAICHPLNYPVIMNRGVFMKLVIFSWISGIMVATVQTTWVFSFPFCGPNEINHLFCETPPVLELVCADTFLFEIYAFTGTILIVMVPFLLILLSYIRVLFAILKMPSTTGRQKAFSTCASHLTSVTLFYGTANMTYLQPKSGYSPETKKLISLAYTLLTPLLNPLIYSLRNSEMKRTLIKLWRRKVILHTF
Summary of the method: as §1

OR10A4 (Homo sapiens) = molecular target: T11, OR10A4 (Homo sapiens) (UniProt Q9H209)
T11 sequence (whole entry): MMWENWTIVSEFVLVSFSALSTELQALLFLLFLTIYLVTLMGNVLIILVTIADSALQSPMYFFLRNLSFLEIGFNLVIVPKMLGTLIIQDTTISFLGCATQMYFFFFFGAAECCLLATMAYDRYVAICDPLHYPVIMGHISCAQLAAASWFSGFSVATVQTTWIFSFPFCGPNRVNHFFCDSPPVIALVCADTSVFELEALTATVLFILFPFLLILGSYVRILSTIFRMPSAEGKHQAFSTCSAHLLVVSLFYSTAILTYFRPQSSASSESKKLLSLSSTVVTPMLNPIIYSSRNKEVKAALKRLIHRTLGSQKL
Summary of the method: as §1

OR10A5 (Homo sapiens) = molecular target: T12, OR10A5 (Homo sapiens) (UniProt Q9H207)
T12 sequence (whole entry): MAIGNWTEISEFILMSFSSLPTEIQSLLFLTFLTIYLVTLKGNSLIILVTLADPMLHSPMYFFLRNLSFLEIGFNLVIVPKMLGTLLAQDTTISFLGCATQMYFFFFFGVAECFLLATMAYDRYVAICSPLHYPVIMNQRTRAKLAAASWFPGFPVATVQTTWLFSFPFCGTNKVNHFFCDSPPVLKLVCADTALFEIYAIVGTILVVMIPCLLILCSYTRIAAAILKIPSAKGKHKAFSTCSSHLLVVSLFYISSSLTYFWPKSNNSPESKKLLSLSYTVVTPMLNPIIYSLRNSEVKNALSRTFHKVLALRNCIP
Summary of the method: as §1

OR10A6 (Homo sapiens) = molecular target: T13, OR10A6 (Homo sapiens) (UniProt Q8NH74)
T13 sequence (whole entry): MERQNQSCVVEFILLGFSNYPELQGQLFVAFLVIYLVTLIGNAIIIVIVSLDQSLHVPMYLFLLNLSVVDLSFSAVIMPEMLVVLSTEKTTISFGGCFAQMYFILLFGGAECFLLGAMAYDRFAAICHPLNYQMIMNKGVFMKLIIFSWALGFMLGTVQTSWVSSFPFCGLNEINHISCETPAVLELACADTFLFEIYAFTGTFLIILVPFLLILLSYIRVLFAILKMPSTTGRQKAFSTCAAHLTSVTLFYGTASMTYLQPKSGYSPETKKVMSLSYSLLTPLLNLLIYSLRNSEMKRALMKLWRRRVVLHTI
Summary of the method: as §1

OR10A7 (Homo sapiens) = molecular target: T14, OR10A7 (Homo sapiens) (UniProt Q8NGE5)
T14 sequence (whole entry): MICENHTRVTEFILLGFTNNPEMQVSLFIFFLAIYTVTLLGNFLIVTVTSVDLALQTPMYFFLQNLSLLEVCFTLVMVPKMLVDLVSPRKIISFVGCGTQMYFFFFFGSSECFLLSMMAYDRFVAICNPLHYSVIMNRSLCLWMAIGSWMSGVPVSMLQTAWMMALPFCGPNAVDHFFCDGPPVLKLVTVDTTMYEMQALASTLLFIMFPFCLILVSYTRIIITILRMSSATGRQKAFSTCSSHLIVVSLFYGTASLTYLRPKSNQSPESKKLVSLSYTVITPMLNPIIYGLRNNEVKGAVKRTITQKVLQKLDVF
Summary of the method: as §1

OR10AD1 (Homo sapiens) = molecular target: T15, OR10AD1 (Homo sapiens) (UniProt Q8NGE0)
T15 sequence (whole entry): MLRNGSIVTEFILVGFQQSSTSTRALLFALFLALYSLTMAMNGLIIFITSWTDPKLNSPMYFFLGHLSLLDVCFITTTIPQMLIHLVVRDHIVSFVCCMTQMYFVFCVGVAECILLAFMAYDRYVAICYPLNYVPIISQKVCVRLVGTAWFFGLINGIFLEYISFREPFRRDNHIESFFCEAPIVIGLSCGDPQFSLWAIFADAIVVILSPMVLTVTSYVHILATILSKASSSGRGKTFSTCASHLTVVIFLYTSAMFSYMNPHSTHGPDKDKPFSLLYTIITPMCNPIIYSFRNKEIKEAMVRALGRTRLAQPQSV
Summary of the method: as §1

OR10AG1 (Homo sapiens) = molecular target: T16, OR10AG1 (Homo sapiens) (UniProt Q8NH19)
T16 sequence (whole entry): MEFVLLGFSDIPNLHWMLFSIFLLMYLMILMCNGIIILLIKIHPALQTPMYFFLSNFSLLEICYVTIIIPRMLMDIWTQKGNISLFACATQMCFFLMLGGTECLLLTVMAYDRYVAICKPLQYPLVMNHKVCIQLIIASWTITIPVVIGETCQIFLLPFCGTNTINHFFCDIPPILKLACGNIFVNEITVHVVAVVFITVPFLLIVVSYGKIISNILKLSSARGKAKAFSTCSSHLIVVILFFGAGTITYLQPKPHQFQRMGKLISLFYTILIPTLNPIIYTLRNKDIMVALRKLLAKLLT
Summary of the method: as §1

OR10C1 (Homo sapiens) = molecular target: T17, OR10C1 (Homo sapiens) (UniProt Q96KK4)
T17 sequence (whole entry): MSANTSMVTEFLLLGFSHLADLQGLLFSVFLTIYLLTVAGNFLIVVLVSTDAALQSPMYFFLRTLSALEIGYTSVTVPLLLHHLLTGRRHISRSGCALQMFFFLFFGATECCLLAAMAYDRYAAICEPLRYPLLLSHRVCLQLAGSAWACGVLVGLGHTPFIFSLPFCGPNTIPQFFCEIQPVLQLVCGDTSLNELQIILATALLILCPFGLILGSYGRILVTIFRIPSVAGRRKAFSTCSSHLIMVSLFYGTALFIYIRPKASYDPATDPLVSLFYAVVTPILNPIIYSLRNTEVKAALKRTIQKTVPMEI
Summary of the method: as §1

OR10D3 (Homo sapiens) = molecular target: T18, OR10D3 (Homo sapiens) (UniProt Q8NH80)
T18 sequence (whole entry): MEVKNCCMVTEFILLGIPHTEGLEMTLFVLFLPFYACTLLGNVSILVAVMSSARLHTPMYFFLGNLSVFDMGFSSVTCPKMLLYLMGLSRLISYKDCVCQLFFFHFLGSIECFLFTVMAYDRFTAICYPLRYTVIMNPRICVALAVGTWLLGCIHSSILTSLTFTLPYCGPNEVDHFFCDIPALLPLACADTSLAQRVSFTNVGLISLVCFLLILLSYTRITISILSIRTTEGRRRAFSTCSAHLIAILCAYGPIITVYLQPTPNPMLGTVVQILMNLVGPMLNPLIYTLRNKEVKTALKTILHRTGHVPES
Summary of the method: as §1

Measured: odorant receptor agonist call;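 note: active if original authors judged signal statistically different from baseline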

CCC1OC(C)=C(O)C1=O (stereo not drawn)
inactive: all assays above
